# Test system: OVCAR-5
# Experiment: Growth inhibition of human OVCAR5 cells at 10 uM after 48 hrs by coulter counter analysis
# Assay type: functional
# Settings: OVCAR-5, 48 h, read-out: GI
# Method in brief: (§1)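 Single-dose NCI 60-line panel screen of test compounds. Cells grown in RPMI 1640 with 10% FBS. Compounds dissolved in DMSO, then diluted in phosphate buffer saline (final DMSO below 1%). Wells run in duplicate at 6 × 10⁴ cells/ml. Controls held PBS and DMSO at matching dilutions. Incubation 48 h at 37 °C under humidified 5% CO2. Cells diluted tenfold in saline and counted by Coulter counter. Percent growth inhibition taken from mean-graph of treated-cell growth.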
row,SMILES,inhibition of growth at 10 µM [%]
1,Cc1cnc(NC(=O)CN2CCN(C)CC2)s1,< 10

# Test system: MCF7
# Experiment: Growth inhibition of human MCF7 cells at 10 uM after 48 hrs by coulter counter analysis
# Assay type: functional
# Settings: MCF7, 48 h, read-out: GI
# Method in brief: as §1
row,SMILES,inhibition of growth at 10 µM [%]
1,Cc1cnc(NC(=O)CN2CCN(C)CC2)s1,< 10

# Test system: SR
# Experiment: Growth inhibition of human SR cells at 10 uM after 48 hrs by coulter counter analysis
# Assay type: functional
# Settings: read-out: GI
# Method in brief: (§2)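 Single-dose screen in the NCI 60 cell line panel. Cells grown in RPMI 1640 with 10% FBS. Compounds dissolved in DMSO and diluted in phosphate buffered saline, final DMSO under 1%. Duplicate wells seeded from culture at 6 × 10⁴ cells/ml. Incubated 48 h at 37 °C, humidified, 5% CO2. Cells diluted tenfold in saline and Coulter-counted. Percent growth inhibition computed against PBS/DMSO controls.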
row,SMILES,inhibition of growth at 10 µM [%]
1,Cc1cnc(NC(=O)CN2CCN(C)CC2)s1,51.8

# Test system: UACC-62
# Experiment: Growth inhibition of human UACC62 cells at 10 uM after 48 hrs by coulter counter analysis
# Assay type: functional
# Settings: UACC-62, 48 h, read-out: GI
# Method in brief: as §2
row,SMILES,inhibition of growth at 10 µM [%]
1,Cc1cnc(NC(=O)CN2CCN(C)CC2)s1,< 10

# Test system: SF-295
# Experiment: Growth inhibition of human SF295 cells at 10 uM after 48 hrs by coulter counter analysis
# Assay type: functional
# Settings: SF-295, 48 h, read-out: GI
# Method in brief: as §1
row,SMILES,inhibition of growth at 10 µM [%]
1,Cc1cnc(NC(=O)CN2CCN(C)CC2)s1,< 10

# Test system: HOP-92
# Experiment: Growth inhibition of human HOP92 cells at 10 uM after 48 hrs by coulter counter analysis
# Assay type: functional
# Settings: HOP-92, 48 h, read-out: GI
# Method in brief: as §1
row,SMILES,inhibition of growth at 10 µM [%]
1,Cc1cnc(NC(=O)CN2CCN(C)CC2)s1,< 10

# Test system: M14
# Experiment: Growth inhibition of human M14 cells at 10 uM after 48 hrs by coulter counter analysis
# Assay type: functional
# Settings: M14, 48 h, read-out: GI
# Method in brief: as §1
row,SMILES,inhibition of growth at 10 µM [%]
1,Cc1cnc(NC(=O)CN2CCN(C)CC2)s1,< 10

# Test system: T47D
# Experiment: Growth inhibition of human T47D cells at 10 uM after 48 hrs by coulter counter analysis
# Assay type: functional
# Settings: read-out: GI
# Method in brief: as §2
row,SMILES,inhibition of growth at 10 µM [%]
1,Cc1cnc(NC(=O)CN2CCN(C)CC2)s1,< 10

# Test system: NCI-H322M
# Experiment: Growth inhibition of human NCI-H322M cells at 10 uM after 48 hrs by coulter counter analysis
# Assay type: functional
# Settings: read-out: GI
# Method in brief: as §1
row,SMILES,inhibition of growth at 10 µM [%]
1,Cc1cnc(NC(=O)CN2CCN(C)CC2)s1,< 10

# Test system: BT-549
# Experiment: Growth inhibition of human BT549 cells at 10 uM after 48 hrs by coulter counter analysis
# Assay type: functional
# Settings: BT-549, 48 h, read-out: GI
# Method in brief: as §1
row,SMILES,inhibition of growth at 10 µM [%]
1,Cc1cnc(NC(=O)CN2CCN(C)CC2)s1,< 10

# Test system: NCI-H522
# Experiment: Growth inhibition of human NCI-H522 cells at 10 uM after 48 hrs by coulter counter analysis
# Assay type: functional
# Settings: NCI-H522, 48 h, read-out: GI
# Method in brief: as §1
row,SMILES,inhibition of growth at 10 µM [%]
1,Cc1cnc(NC(=O)CN2CCN(C)CC2)s1,< 10

# Test system: NCI-H226
# Experiment: Growth inhibition of human NCI-H226 cells at 10 uM after 48 hrs by coulter counter analysis
# Assay type: functional
# Settings: NCI-H226, 48 h, read-out: GI
# Method in brief: as §1
row,SMILES,inhibition of growth at 10 µM [%]
1,Cc1cnc(NC(=O)CN2CCN(C)CC2)s1,< 10

# Test system: UO-31
# Experiment: Growth inhibition of human UO31 cells at 10 uM after 48 hrs by coulter counter analysis
# Assay type: functional
# Settings: UO-31, 48 h, read-out: GI
# Method in brief: as §2
row,SMILES,inhibition of growth at 10 µM [%]
1,Cc1cnc(NC(=O)CN2CCN(C)CC2)s1,10.2

# Test system: MDA-MB-468
# Experiment: Growth inhibition of human MDA-MB-468 cells at 10 uM after 48 hrs by coulter counter analysis
# Assay type: functional
# Settings: MDA-MB-468, 48 h, read-out: GI
# Method in brief: as §1
row,SMILES,inhibition of growth at 10 µM [%]
1,Cc1cnc(NC(=O)CN2CCN(C)CC2)s1,< 10

# Test system: OVCAR-4
# Experiment: Growth inhibition of human OVCAR4 cells at 10 uM after 48 hrs by coulter counter analysis
# Assay type: functional
# Settings: OVCAR-4, 48 h, read-out: GI
# Method in brief: as §1
row,SMILES,inhibition of growth at 10 µM [%]
1,Cc1cnc(NC(=O)CN2CCN(C)CC2)s1,< 10

# Test system: SN12C
# Experiment: Growth inhibition of human SN12C cells at 10 uM after 48 hrs by coulter counter analysis
# Assay type: functional
# Settings: read-out: GI
# Method in brief: as §1
row,SMILES,inhibition of growth at 10 µM [%]
1,Cc1cnc(NC(=O)CN2CCN(C)CC2)s1,< 10

# Test system: MDA-MB-231
# Experiment: Growth inhibition of human MDA-MB-231 cells at 10 uM after 48 hrs by coulter counter analysis
# Assay type: functional
# Settings: MDA-MB-231, 48 h, read-out: GI
# Method in brief: as §1
row,SMILES,inhibition of growth at 10 µM [%]
1,Cc1cnc(NC(=O)CN2CCN(C)CC2)s1,< 10

# Test system: OVCAR-8
# Experiment: Growth inhibition of human OVCAR8 cells at 10 uM after 48 hrs by coulter counter analysis
# Assay type: functional
# Settings: OVCAR-8, 48 h, read-out: GI
# Method in brief: as §1
row,SMILES,inhibition of growth at 10 µM [%]
1,Cc1cnc(NC(=O)CN2CCN(C)CC2)s1,< 10

# Test system: OVCAR-3
# Experiment: Growth inhibition of human OVCAR3 cells at 10 uM after 48 hrs by coulter counter analysis
# Assay type: functional
# Settings: OVCAR-3, 48 h, read-out: GI
# Method in brief: as §1
row,SMILES,inhibition of growth at 10 µM [%]
1,Cc1cnc(NC(=O)CN2CCN(C)CC2)s1,< 10

# Test system: not listed separately
# Experiment: Growth inhibition of human NCI-ADR-RES cells at 10 uM after 48 hrs by coulter counter analysis
# Assay type: functional
# Settings: read-out: GI
# Method in brief: as §1
row,SMILES,inhibition of growth at 10 µM [%]
1,Cc1cnc(NC(=O)CN2CCN(C)CC2)s1,< 10

# Test system: Malme-3M
# Experiment: Growth inhibition of human MALME-3M cells at 10 uM after 48 hrs by coulter counter analysis
# Assay type: functional
# Settings: read-out: GI
# Method in brief: as §1
row,SMILES,inhibition of growth at 10 µM [%]
1,Cc1cnc(NC(=O)CN2CCN(C)CC2)s1,< 10

# Test system: COLO 205
# Experiment: Growth inhibition of human COLO205 cells at 10 uM after 48 hrs by coulter counter analysis
# Assay type: functional
# Settings: COLO 205, 48 h, read-out: GI
# Method in brief: as §1
row,SMILES,inhibition of growth at 10 µM [%]
1,Cc1cnc(NC(=O)CN2CCN(C)CC2)s1,< 10

# Test system: IGROV-1
# Experiment: Growth inhibition of human IGROV1 cells at 10 uM after 48 hrs by coulter counter analysis
# Assay type: functional
# Settings: IGROV-1, 48 h, read-out: GI
# Method in brief: as §1
row,SMILES,inhibition of growth at 10 µM [%]
1,Cc1cnc(NC(=O)CN2CCN(C)CC2)s1,< 10

# Test system: KM12
# Experiment: Growth inhibition of human KM12 cells at 10 uM after 48 hrs by coulter counter analysis
# Assay type: functional
# Settings: KM12, 48 h, read-out: GI
# Method in brief: as §1
row,SMILES,inhibition of growth at 10 µM [%]
1,Cc1cnc(NC(=O)CN2CCN(C)CC2)s1,< 10

# Test system: LOX IMVI
# Experiment: Growth inhibition of human LOXIMVI cells at 10 uM after 48 hrs by coulter counter analysis
# Assay type: functional
# Settings: read-out: GI
# Method in brief: as §1
row,SMILES,inhibition of growth at 10 µM [%]
1,Cc1cnc(NC(=O)CN2CCN(C)CC2)s1,< 10

# Test system: RPMI-8226
# Experiment: Growth inhibition of human RPMI8226 cells at 10 uM after 48 hrs by coulter counter analysis
# Assay type: functional
# Settings: RPMI-8226, 48 h, read-out: GI
# Method in brief: as §1
row,SMILES,inhibition of growth at 10 µM [%]
1,Cc1cnc(NC(=O)CN2CCN(C)CC2)s1,< 10

# Test system: SK-MEL-5
# Experiment: Growth inhibition of human SK-MEL-5 cells at 10 uM after 48 hrs by coulter counter analysis
# Assay type: functional
# Settings: SK-MEL-5, 48 h, read-out: GI
# Method in brief: as §1
row,SMILES,inhibition of growth at 10 µM [%]
1,Cc1cnc(NC(=O)CN2CCN(C)CC2)s1,< 10

# Test system: MDA-MB-435
# Experiment: Growth inhibition of human MDA-MB-435 cells at 10 uM after 48 hrs by coulter counter analysis
# Assay type: functional
# Settings: MDA-MB-435, 48 h, read-out: GI
# Method in brief: as §1
row,SMILES,inhibition of growth at 10 µM [%]
1,Cc1cnc(NC(=O)CN2CCN(C)CC2)s1,< 10

# Test system: SK-MEL-2
# Experiment: Growth inhibition of human SK-MEL-2 cells at 10 uM after 48 hrs by coulter counter analysis
# Assay type: functional
# Settings: SK-MEL-2, 48 h, read-out: GI
# Method in brief: as §1
row,SMILES,inhibition of growth at 10 µM [%]
1,Cc1cnc(NC(=O)CN2CCN(C)CC2)s1,< 10

# Test system: ACHN
# Experiment: Growth inhibition of human ACHN cells at 10 uM after 48 hrs by coulter counter analysis
# Assay type: functional
# Settings: read-out: GI
# Method in brief: as §1
row,SMILES,inhibition of growth at 10 µM [%]
1,Cc1cnc(NC(=O)CN2CCN(C)CC2)s1,< 10

# Test system: SF-268
# Experiment: Growth inhibition of human SF268 cells at 10 uM after 48 hrs by coulter counter analysis
# Assay type: functional
# Settings: SF-268, 48 h, read-out: GI
# Method in brief: as §1
row,SMILES,inhibition of growth at 10 µM [%]
1,Cc1cnc(NC(=O)CN2CCN(C)CC2)s1,< 10

# Test system: SF-539
# Experiment: Growth inhibition of human SF539 cells at 10 uM after 48 hrs by coulter counter analysis
# Assay type: functional
# Settings: SF-539, 48 h, read-out: GI
# Method in brief: as §1
row,SMILES,inhibition of growth at 10 µM [%]
1,Cc1cnc(NC(=O)CN2CCN(C)CC2)s1,< 10

# Test system: HCT-15
# Experiment: Growth inhibition of human HCT15 cells at 10 uM after 48 hrs by coulter counter analysis
# Assay type: functional
# Settings: HCT-15, 48 h, read-out: GI
# Method in brief: as §1
row,SMILES,inhibition of growth at 10 µM [%]
1,Cc1cnc(NC(=O)CN2CCN(C)CC2)s1,< 10

# Test system: HCC 2998
# Experiment: Growth inhibition of human HCC2998 cells at 10 uM after 48 hrs by coulter counter analysis
# Assay type: functional
# Settings: HCC 2998, 48 h, read-out: GI
# Method in brief: as §1
row,SMILES,inhibition of growth at 10 µM [%]
1,Cc1cnc(NC(=O)CN2CCN(C)CC2)s1,< 10

# Test system: not listed separately
# Experiment: Growth inhibition of human Hs 578T cells at 10 uM after 48 hrs by coulter counter analysis
# Assay type: functional
# Settings: read-out: GI
# Method in brief: as §1
row,SMILES,inhibition of growth at 10 µM [%]
1,Cc1cnc(NC(=O)CN2CCN(C)CC2)s1,< 10

# Test system: SW-620
# Experiment: Growth inhibition of human SW620 cells at 10 uM after 48 hrs by coulter counter analysis
# Assay type: functional
# Settings: SW-620, 48 h, read-out: GI
# Method in brief: as §2
row,SMILES,inhibition of growth at 10 µM [%]
1,Cc1cnc(NC(=O)CN2CCN(C)CC2)s1,< 10

# Reference: ChEMBL document CHEMBL2040727, “Substituted thiazoles VI. Synthesis and antitumor activity of new 2-acetamido- and 2 or 3-propanamido-thiazole analogs” (2012)
